Assay results as given in ChEMBL document CHEMBL1629494, “New amino acid esters of salicylanilides active against MDR-TB and other microbes” (Eur J Med Chem, 2010).
Converted amounts (≈) assume the structure as drawn.

Tests used:
PBMC = test: Cytotoxicity against human PBMC after 24 hrs by MTT assay; format: cell-based
Summary of the method: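 Human peripheral blood mononuclear cells in RPMI-1640 with 10% fetal calf serum, 2 mM L-glutamine and gentamicin, 37 °C, 5% CO2. Seeded at 1.5–2.0 × 10⁵ cells/well. After 24 h, treated overnight in serum-free medium. Viability by MTT (2 mg/mL, 4 h); formazan dissolved in DMSO; OD540 minus OD620. Cytotoxicity % = [1 − OD treated/OD control] × 100; IC50 from dose-response curves. Four parallels, two independent experiments.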

[1] = system: Mycobacterium tuberculosis; test: Antimycobacterial activity against Mycobacterium tuberculosis H37Rv 331/88 after 21 days by micromethod; format: functional; details: H37Rv 331/88, 504 h
Summary of the method: (§1)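 Micromethod in Sula semisynthetic medium, with compounds added as DMSO solutions at 1000, 500, 250, 125, 62, 32, 16, 8, 4, 2, 1, 0.5, 0.25. Inoculum dilutions: H37Rv 10^-3; M. avium 330/88 10^-5; M. kansasii 235/80 10^-4; M. kansasii 6509/96 10^-5. Incubated at 37 °C, read at 14 and 21 days, and at 7 days for M. kansasii. MIC was the lowest concentration inhibiting growth.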

Mycobacterium kansasii [2] = test: Antimycobacterial activity against Mycobacterium kansasii 6509/96 after 7 days by micromethod; format: functional; details: 6509/96, 168 h; summary of the method: as §1
[3] = Lipophilicity, log P of the compound; format: physicochemical; details: octanol/water
Mycobacterium avium [4] = test: Antimycobacterial activity against Mycobacterium avium; format: functional
Mycobacterium avium [5] = test: Antimycobacterial activity against multidrug-resistant Mycobacterium avium 330/88 after 14 days by micromethod; format: functional; details: 330/88, 336 h; summary of the method: as §1
Mycobacterium kansasii [6] = test: Antimycobacterial activity against Mycobacterium kansasii 235/80 after 14 days by micromethod; format: functional; details: 235/80, 336 h; summary of the method: as §1
Mycobacterium kansasii [7] = test: Antimycobacterial activity against Mycobacterium kansasii 235/80 after 7 days by micromethod; format: functional; details: 235/80, 168 h; summary of the method: as §1
Mycobacterium kansasii [8] = test: Antimycobacterial activity against Mycobacterium kansasii 6509/96 after 14 days by micromethod; format: functional; details: 6509/96, 336 h; summary of the method: as §1
[9] = system: Mycobacterium tuberculosis; test: Antimycobacterial activity against Mycobacterium tuberculosis H37Rv 331/88 after 14 days by micromethod; format: functional; details: H37Rv 331/88, 336 h; summary of the method: as §1
[10] = Selectivity index, ratio of IC50 for human PBMC to MIC for Mycobacterium tuberculosis H37Rv 331/88 after 14 days; format: functional
Summary of the method: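 SI = PBMC IC50 (MTT cytotoxicity) divided by the MIC against the named M. tuberculosis strain. MIC taken after 14 days of incubation at 37 °C by the micromethod.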

Mycobacterium kansasii [11] = test: Antimycobacterial activity against Mycobacterium kansasii; format: functional
Mycobacterium avium [12] = test: Antimycobacterial activity against multidrug-resistant Mycobacterium avium 330/88 after 21 days by micromethod; format: functional; details: 330/88, 504 h; summary of the method: as §1
Mycobacterium kansasii [13] = test: Antimycobacterial activity against Mycobacterium kansasii 235/80 after 21 days by micromethod; format: functional; details: 235/80, 504 h; summary of the method: as §1
[14] = system: Mycobacterium tuberculosis; test: Antimycobacterial activity against drug-sensitive Mycobacterium tuberculosis; format: functional
Mycobacterium kansasii [15] = test: Antimycobacterial activity against Mycobacterium kansasii 6509/96 after 21 days by micromethod; format: functional; details: 6509/96, 504 h; summary of the method: as §1
Aspergillus fumigatus [16] = test: Antifungal activity against Aspergillus fumigatus 231 after 24 hrs by broth microdilution method; format: functional; details: Aspergillus fumigatus, 231, 24 h
Trichosporon beigelii [17] = test: Antifungal activity against Trichosporon beigelii 1188 after 48 hrs by broth microdilution method; format: functional; details: Trichosporon beigelii, 1188, 48 h
Pichia kudriavzevii [18] = test: Antifungal activity against Candida krusei E28 after 48 hrs by broth microdilution method; format: functional; details: E28, 48 h
Aspergillus fumigatus [19] = test: Antifungal activity against Aspergillus fumigatus 231 after 48 hrs by broth microdilution method; format: functional; details: Aspergillus fumigatus, 231, 48 h
Nakaseomyces glabratus [20] = test: Antifungal activity against Candida glabrata 20/I after 48 hrs by broth microdilution method; format: functional
[21] = system: Trichophyton mentagrophytes; test: Antifungal activity against Trichophyton mentagrophytes after 24 hrs by broth microdilution method; format: functional
Pichia kudriavzevii [22] = test: Antifungal activity against Candida krusei E28 after 24 hrs by broth microdilution method; format: functional; details: E28, 24 h
Candida tropicalis [23] = test: Antifungal activity against Candida tropicalis 156 after 48 hrs by broth microdilution method; format: functional; details: Candida tropicalis, 156, 48 h
Staphylococcus aureus [24] = test: Antibacterial activity against Staphylococcus aureus CCM 4516/08 after 24 hrs by broth microdilution method; format: functional; details: CCM 4516/08, 24 h
Summary of the method: (§2)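 Broth microdilution following […], with twofold compound dilutions in Mueller-Hinton bouillon. Incubated 24 and 48 h at 35 °C in the dark in a humid atmosphere. MIC (IC80) was taken as ≥80% growth reduction versus control, read visually and photometrically.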

Escherichia coli [25] = test: Antibacterial activity against Escherichia coli CCM 4517 after 24 hrs by broth microdilution method; format: functional; details: CCM 4517, 24 h; summary of the method: as §2
Staphylococcus aureus [26] = test: Antibacterial activity against Staphylococcus aureus CCM 4516/08 after 48 hrs by broth microdilution method; format: functional; details: CCM 4516/08, 48 h; summary of the method: as §2
Staphylococcus aureus [27] = test: Antibacterial activity against methicillin-resistant Staphylococcus aureus H5996/08 after 48 hrs by broth microdilution method; format: functional; details: H5996/08, 48 h; summary of the method: as §2
[28] = system: Trichophyton mentagrophytes; test: Antifungal activity against Trichophyton mentagrophytes after 48 hrs by broth microdilution method; format: functional
Enterococcus sp. [29] = test: Antibacterial activity against Enterococcus sp. J14365/08 after 48 hrs by broth microdilution method; format: functional; details: J14365/08, 48 h; summary of the method: as §2
Lichtheimia corymbifera [30] = test: Antifungal activity against Absidia corymbifera 272 after 24 hrs by broth microdilution method; format: functional; details: Lichtheimia corymbifera, 272, 24 h
Candida tropicalis [31] = test: Antifungal activity against Candida tropicalis 156 after 24 hrs by broth microdilution method; format: functional; details: Candida tropicalis, 156, 24 h
[32] = system: Staphylococcus epidermidis; test: Antibacterial activity against Staphylococcus epidermidis H6966/08 after 48 hrs by broth microdilution method; format: functional; details: H6966/08, 48 h; summary of the method: as §2
Candida albicans [33] = test: Antifungal activity against Candida albicans ATCC 44859 after 24 hrs by broth microdilution method; format: functional; details: ATCC 44859, 24 h
Klebsiella pneumoniae [34] = test: Antibacterial activity against Klebsiella pneumoniae D11750/08 after 24 hrs by broth microdilution method; format: functional; details: D11750/08, 24 h; summary of the method: as §2
Enterococcus sp. [35] = test: Antibacterial activity against Enterococcus sp. J14365/08 after 24 hrs by broth microdilution method; format: functional; details: J14365/08, 24 h; summary of the method: as §2
Trichosporon beigelii [36] = test: Antifungal activity against Trichosporon beigelii 1188 after 24 hrs by broth microdilution method; format: functional; details: Trichosporon beigelii, 1188, 24 h
[37] = system: Staphylococcus epidermidis; test: Antibacterial activity against Staphylococcus epidermidis H6966/08 after 24 hrs by broth microdilution method; format: functional; details: H6966/08, 24 h; summary of the method: as §2
Candida albicans [38] = test: Antifungal activity against Candida albicans ATCC 44859 after 48 hrs by broth microdilution method; format: functional; details: ATCC 44859, 48 h
Nakaseomyces glabratus [39] = test: Antifungal activity against Candida glabrata 20/I after 24 hrs by broth microdilution method; format: functional
Escherichia coli [40] = test: Antibacterial activity against Escherichia coli CCM 4517 after 48 hrs by broth microdilution method; format: functional; details: CCM 4517, 48 h; summary of the method: as §2
Klebsiella pneumoniae [41] = test: Antibacterial activity against Klebsiella pneumoniae D11750/08 after 48 hrs by broth microdilution method; format: functional; details: D11750/08, 48 h; summary of the method: as §2
Staphylococcus aureus [42] = test: Antibacterial activity against methicillin-resistant Staphylococcus aureus H5996/08 after 24 hrs by broth microdilution method; format: functional; details: H5996/08, 24 h; summary of the method: as §2
Lichtheimia corymbifera [43] = test: Antifungal activity against Absidia corymbifera 272 after 48 hrs by broth microdilution method; format: functional; details: Lichtheimia corymbifera, 272, 48 h

CC(=O)N[C@@H](Cc1ccccc1)C(=O)Oc1ccc(Cl)cc1C(=O)Nc1ccc(Cl)c(Cl)c1
IC50 (PBMC): 44 µM
MIC [1]: 1 µM (≈ 0.506 µg/mL)
MIC (Mycobacterium kansasii [2]): 1 µM (≈ 0.506 µg/mL)
logP [3]: 5.12
MIC (Mycobacterium avium [4]): 1 µM (≈ 0.506 µg/mL)
MIC (Mycobacterium avium [5]): 8 µM (≈ 4.05 µg/mL)
MIC (Mycobacterium kansasii [6]): 2 µM (≈ 1.01 µg/mL)
MIC (Mycobacterium kansasii [7]): 1 µM (≈ 0.506 µg/mL)
MIC (Mycobacterium kansasii [8]): 2 µM (≈ 1.01 µg/mL)
MIC [9]: 0.5 µM (≈ 0.253 µg/mL)
Selectivity Index [10]: 88
MIC (Mycobacterium kansasii [11]): 1 µM (≈ 0.506 µg/mL)
MIC (Mycobacterium avium [12]): 8 µM (≈ 4.05 µg/mL)
MIC (Mycobacterium kansasii [13]): 4 µM (≈ 2.02 µg/mL)
MIC [14]: 1 µM (≈ 0.506 µg/mL)
MIC (Mycobacterium kansasii [15]): 4 µM (≈ 2.02 µg/mL)

CC(=O)N[C@@H](Cc1ccccc1)C(=O)Oc1cc(Cl)ccc1C(=O)Nc1ccc(Cl)c(Cl)c1
MIC (Aspergillus fumigatus [16]): 125 µM (≈ 63.2 µg/mL)
MIC (Trichosporon beigelii [17]): > 125 µM
MIC (Pichia kudriavzevii [18]): > 125 µM
MIC (Aspergillus fumigatus [19]): > 125 µM
MIC (Nakaseomyces glabratus [20]): > 125 µM
MIC [1]: 2 µM (≈ 1.01 µg/mL)
MIC (Mycobacterium kansasii [2]): 1 µM (≈ 0.506 µg/mL)
MIC [21]: 62.5 µM (≈ 31.6 µg/mL)
MIC (Pichia kudriavzevii [22]): > 125 µM
MIC (Candida tropicalis [23]): > 125 µM
MIC (Mycobacterium avium [4]): 1 µM (≈ 0.506 µg/mL)
MIC (Staphylococcus aureus [24]): 125 µM (≈ 63.2 µg/mL)
MIC (Escherichia coli [25]): 125 µM (≈ 63.2 µg/mL)
MIC (Staphylococcus aureus [26]): > 125 µM
MIC (Mycobacterium avium [5]): 8 µM (≈ 4.05 µg/mL)
MIC (Staphylococcus aureus [27]): > 125 µM
MIC [28]: > 125 µM
MIC (Enterococcus sp. [29]): > 125 µM
MIC (Mycobacterium kansasii [6]): 4 µM (≈ 2.02 µg/mL)
MIC (Mycobacterium kansasii [7]): 4 µM (≈ 2.02 µg/mL)
MIC (Lichtheimia corymbifera [30]): 125 µM (≈ 63.2 µg/mL)
MIC (Candida tropicalis [31]): 125 µM (≈ 63.2 µg/mL)
MIC (Mycobacterium kansasii [8]): 2 µM (≈ 1.01 µg/mL)
MIC [32]: > 125 µM
MIC (Candida albicans [33]): 125 µM (≈ 63.2 µg/mL)
MIC (Klebsiella pneumoniae [34]): > 125 µM
MIC (Enterococcus sp. [35]): 125 µM (≈ 63.2 µg/mL)
MIC [9]: 2 µM (≈ 1.01 µg/mL)
MIC (Trichosporon beigelii [36]): 125 µM (≈ 63.2 µg/mL)
MIC [37]: 125 µM (≈ 63.2 µg/mL)
MIC (Mycobacterium kansasii [11]): 1 µM (≈ 0.506 µg/mL)
MIC (Mycobacterium avium [12]): 16 µM (≈ 8.09 µg/mL)
MIC (Candida albicans [38]): > 125 µM
MIC (Nakaseomyces glabratus [39]): > 125 µM
MIC (Escherichia coli [40]): > 125 µM
MIC (Mycobacterium kansasii [13]): 4 µM (≈ 2.02 µg/mL)
MIC (Klebsiella pneumoniae [41]): > 125 µM
MIC [14]: 1 µM (≈ 0.506 µg/mL)
MIC (Staphylococcus aureus [42]): 125 µM (≈ 63.2 µg/mL)
MIC (Mycobacterium kansasii [15]): 4 µM (≈ 2.02 µg/mL)
MIC (Lichtheimia corymbifera [43]): > 125 µM
